ChEMBL document CHEMBL4017544 (J Med Chem, 2017)

Experiment: Drug level in Wistar rat plasma treated with 1-Hydroxyl-2-cyano-3-(4-(methyl-L-glutaminate-N5-yl)-benzyloxy)-12-oxo-oleana-2(3),9(11)-dien-28-oic Acid Methyl Ester assessed as esterase-mediated metabolite formation at 100 uM after 8 hrs by HPLC analysis
Format: ADME
In short: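 Plasma, and kidney and liver homogenates in PBS, from three Wistar rats; substrate added at 100 μM at 37 °C; metabolite measured by HPLC every 60 min for 8 h; mean ± SD of three experiments.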

Drug metabolism: Metabolite_Detected
SMILES: COC(=O)[C@]12CCC(C)(C)C[C@H]1[C@H]1C(=O)C=C3[C@@]4(C)[C@@H](O)C(C#N)=C(OCc5ccc(NC(=O)CC[C@H](N)C(=O)O)cc5)C(C)(C)[C@@H]4CC[C@@]3(C)[C@]1(C)CC2
